Compound activity deposited in PubChem by Johns Hopkins Ion Channel Center.
In the library only some 3.7% were active in any assay of this set; here they are far more common.
KCNQ1 pot = human KCNQ1 channel potentiation or activation. P51787. CHO-K1 KCNQ1, thallium flux FluxOR fluorescence; stronger effect = higher value. B-score at 10 µM. 310,000 compounds, 0.35% hits. AID 2648;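 active = fluorescence ratio B-score, a plate-corrected score, at least three library SD, with initial intensity B-score within 5 SD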
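Doses: Single concentration per compound, DMSO matched to controls | Test system: KCNQ1-transfected CHO-K1 cells | Timing: 90 min dye loading and 20 min compound exposure, both at room temperature | Measured by: Kinetic FluxOR thallium fluorescence, 10-s 1-Hz baseline, 110-s post-stimulus read | Medium: Assay buffer with matched DMSO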
Kir21 block = inhibitors of mouse Kir2.1 inward-rectifier potassium channel | P35561 | HEK293-Kir2.1, FluxOR thallium flux fluorescence; stronger effect = lower value | B-score at 10 µM | 310,000 compounds, 0.85% hits | AID 1672;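 active = fluorescence ratio B-score at or below minus 3 SD of library scores, with starting-brightness B-score within 2 SD, cut at about -4.2 in these data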;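 note: channel flux triggered by added potassium and thallium sulfate stimulus; B-score of peak minus minimum fluorescence over baseline after thallium stimulus; more negative B-score means stronger Kir2.1 block with less thallium influx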
KCNK3 block = human KCNK3 channel inhibition, primary screen; CHO-KCNK3 thallium flux, FluxOR fluorescence; stronger effect = lower value; 340,000 compounds, 0.84% hits; O14649; B-score at 10 µM; AID 602410;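 active = B-score under library mean minus 4 SD, starting fluorescence ratio at most library mean plus 5 SD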;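 note: more negative B-score means stronger inhibition of thallium flux through KCNK3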
Target sequence (O14649 whole entry, looked up): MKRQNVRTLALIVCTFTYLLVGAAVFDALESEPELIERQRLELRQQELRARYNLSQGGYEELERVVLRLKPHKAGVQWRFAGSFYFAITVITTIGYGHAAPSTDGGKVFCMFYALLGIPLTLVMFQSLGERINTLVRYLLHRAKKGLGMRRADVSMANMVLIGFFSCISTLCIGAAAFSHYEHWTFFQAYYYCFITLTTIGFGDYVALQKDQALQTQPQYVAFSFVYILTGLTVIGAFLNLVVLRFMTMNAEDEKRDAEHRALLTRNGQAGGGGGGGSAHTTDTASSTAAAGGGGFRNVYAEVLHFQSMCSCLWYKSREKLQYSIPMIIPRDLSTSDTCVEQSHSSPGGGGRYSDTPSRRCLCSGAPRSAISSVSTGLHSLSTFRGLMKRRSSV
KCNQ1 inh = human KCNQ1 channel inhibition | P51787 | AID 2642 | 310,000 compounds, 1.3% hits | CHO-K1 KCNQ1, FluxOR thallium flux fluorescence; stronger effect = higher value | B-score at 10 µM;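 active = compounds whose thallium flux B-score, printed positive for inhibition, exceeds three library SD while starting fluorescence stays within three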;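 note: channel opened by potassium depolarization with thallium stimulus after 20 min compound exposure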
hERG rescue = hERG (human) protection from proarrhythmic block | 310,000 compounds, 0.51% hits | activation (rescue from dofetilide block), less the hit threshold, % at 10 µM | CHO-hERG, FluxOR thallium flux, dofetilide IC70 present | AID 1511;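 active = activation above the mean of controls blocked by dofetilide plus 5 SD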;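 note: thallium influx through hERG after potassium depolarization seen as dye fluorescence rise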
KCNK9 block = human KCNK9 channel inhibition; 310,000 compounds, 1.2% hits; Q9NPC2; AID 488922; B-score at 10 µM; HEK293 KCNK9, FluxOR thallium flux fluorescence; stronger effect = lower value;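 active = ratio B-score over 3 SD below the library mean, with starting fluorescence within 5 SD of its mean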;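 note: negative B-score means less thallium flux so channel inhibition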
KCNK9 block conf = confirmation of human KCNK9 potassium channel inhibitors. inhibition, % at 10 µM. HEK293 KCNK9 cells, FluxOR thallium flux fluorescence. 4,900 compounds, 43% hits. shares compounds with KCNK9 block;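 active = thallium signal inhibited by more than 5 SD of the compound-free buffer control wells, on both duplicate plates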
Kir2-1 spec = mouse Kir2.1 off-target activity of KCNK9 modulators; shares compounds with KCNK9 block; Kir2.1 cells, FluxOR thallium flux fluorescence; inhibition, % at 10 µM; 4,900 compounds, 4% hits; AID 492993;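 active = thallium signal drop more than 5 SD beyond the mean of the no-compound control wells, seen in both duplicate plates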;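 note: signal is fluorescence rise after thallium addition divided by baseline fluorescence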
KCNK9 uninduced = second check of KCNK9 modulator effects in non-induced HEK293 cells; shares compounds with KCNK9 block; FluxOR thallium flux; inhibition, % at 10 µM; 4,900 compounds, 40% hits;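 active = thallium signal drop beyond 5 SD of the untreated control mean, on both duplicate plates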
A number is an active result; – = inactive; · = not tested or not shown.

SMILES | KCNQ1 pot | Kir21 block | KCNK3 block | KCNQ1 inh | hERG rescue | KCNK9 block | KCNK9 block conf | Kir2-1 spec | KCNK9 uninduced
Cc1ccc(CNC(=O)C2CCCN(S(=O)(=O)N3CC(C)CC(C)C3)C2)cc1 (stereo not given) | – | – | – | – | – | – | – | – | –
CC(c1ccccc1)n1c(SCC(=O)N2CC(=O)Nc3ccccc32)nc2ccccc2c1=O (stereo not given) | – | – | – | – | – | -9 | 36% | – | –
O=C(NCc1cc(Br)cc(Br)c1OC(=O)c1ccccc1[N+](=O)[O-])c1ccccc1 | – | – | – | – | – | -9.9 | 62% | – | 34%
O=C(O)C1CCN(C(=O)CCc2ccccc2)CC1 | – | – | – | – | – | – | · | · | ·
Cc1cn(CC(=O)NCCc2ccccn2)c(=O)[nH]c1=O | · | · | – | · | · | · | · | · | ·
CC1=C(C(=O)OC(C)C)C(c2ccc3c(c2)OCO3)NC(=O)N1 (stereo not given) | – | – | – | – | – | – | · | · | ·
O=C(COC(=O)c1oc2ccccc2c1CSc1ccc(Cl)cc1)NC1CCCC1 | – | – | – | 10 | – | -8.1 | 32% | 36% | 50%
O=C(OCc1nnc(-c2ccccc2)o1)c1ccc(Cl)cc1 | – | – | – | – | – | – | · | · | ·
CCC(C)(C)n1nnnc1C(C(C)C)N(Cc1cccnc1)Cc1ccco1 (stereo not given) | – | – | – | – | – | – | · | · | ·
Cc1ccc(Cl)cc1NC1=NC(=S)N(C(C)C)C12CCCCC2 | – | – | – | – | – | – | · | · | ·
C=CCSC1=C(C#N)C(c2ccccc2)CC(=O)N1 (stereo not given) | – | – | – | – | – | – | · | · | ·
CCc1ccc(OCCCCN(C)Cc2ccccc2)cc1 | – | -6.11 | – | – | – | – | – | – | –
C/C(=N\Nc1nc2ccccc2s1)c1ccc(Br)s1 | 10 | – | – | – | – | – | – | – | –
O=C(CNCc1ccccc1)NCCCN1CCCC1=O | – | – | – | – | – | – | · | · | ·
Cc1occc1-c1nnc(SCC(=O)N2CCOCC2)n1CC(C)C | – | – | – | – | – | – | · | · | ·
Oc1oc(-c2ccccc2)nc1C=Nc1cccc2ccccc12 | – | – | – | – | – | -9.9 | – | – | 45%
CC1=NN(C(=O)COc2ccc(C)c(C)c2)C(O)(c2ccc(Cl)cc2)C1 (stereo not given) | – | – | – | – | – | -14 | 50% | – | 35%
CN(C(=O)c1cc2n(n1)C(C(F)(F)F)CC(c1ccco1)N2)c1ccc(OC(F)(F)F)cc1 (stereo not given) | – | – | – | – | – | – | · | · | ·
Cc1ccc(S(=O)(=O)N(C)C)cc1-n1c(SCC(=O)Nc2ccc(F)c(F)c2F)nc2ccccc2c1=O | – | – | – | – | – | -14 | 64% | – | 40%
COc1ccc(-c2cn(-c3ccc(C)cc3)c(=O)n2CC(=O)Nc2ccc(OC)cc2OC)cc1 | – | – | – | – | – | – | – | – | –
O=C(O)c1cc(NN=Nc2ccc(Br)cc2)cc([N+](=O)[O-])c1 | – | – | – | – | – | – | – | – | –
COn1c(=O)c(-c2ccccc2)[n+]([O-])c2ccccc21 | – | – | – | – | – | – | · | · | ·
Cc1cc(C)c2nc(Cl)c(CN(Cc3ccco3)C(=O)Nc3ccccc3C)cc2c1 | – | – | – | – | – | – | – | – | –
CCOc1ccc(C(=O)NNC(=O)c2cc(S(=O)(=O)N3CCOCC3)ccc2Cl)cc1 | · | · | – | · | · | · | · | · | ·
O=C(c1ccc(Cl)c(S(=O)(=O)N2CCCCCC2)c1)N1CCCCC1 | – | – | – | – | – | – | · | · | ·
SMILES | KCNQ1 pot | Kir21 block | KCNK3 block | KCNQ1 inh | hERG rescue | KCNK9 block | KCNK9 block conf | Kir2-1 spec | KCNK9 uninduced
CCCCc1cc(O)c(CCCC)c(O)c1 | – | – | – | – | – | -12 | 64% | – | 36%
O=C(NCCc1ccccc1)c1oc2ccccc2c1COc1ccccc1 | – | – | – | 6 | – | – | – | – | –
COc1ccc(-c2csc(Nc3ccc(S(=O)(=O)Nc4cc(C)on4)cc3)n2)cc1C | – | – | – | – | – | -8.7 | 56% | – | –
CCC(C(=O)NCCCc1ccccc1)c1ccccc1 (stereo not given) | – | – | – | – | – | – | · | · | ·
CC1(C)Cc2c(cnn2-c2ccccc2)C(NC(=O)CCc2ccc(=O)[nH]n2)C1 (stereo not given) | – | – | – | – | – | – | · | · | ·
CC(=O)Cc1nsc(NC(=O)c2ccccc2)n1 | – | – | – | – | – | – | · | · | ·
Cc1cc(C(C)(C)C)ccc1OCC(=O)N/N=C\c1c(C)n(C)n(-c2ccccc2)c1=O | – | – | – | – | – | – | · | · | ·
Cc1ccc(S(=O)(=O)n2nc(OC(=O)c3c(F)cccc3Cl)cc2N)cc1 | – | – | – | – | – | -19.5 | 61.0% | – | 36.5%
CC(C#N)Sc1ccc(S(=O)(=O)N(C)C2CCCCC2)cn1 (stereo not given) | · | · | – | · | · | · | · | · | ·
FC(F)(F)c1ccc(Oc2ccccc2Cl)nc1 | – | – | – | – | – | – | · | · | ·
COCCOc1cc(NC(=O)c2cccc(OC)c2)c(Cl)cc1Cl | – | – | – | – | – | – | · | · | ·
Cc1nc(-c2ccc(F)cc2)c(CC(=O)NCC(=O)Nc2ccc(F)c(F)c2)s1 | · | · | – | · | · | · | · | · | ·
CCCCN(CCCC)c1ccc(C(=O)c2ccccc2C(=O)O)c(O)c1 | 18 | – | – | – | – | – | – | – | –
Oc1cccc(C(O)CNCc2ccc(OCc3ccc(Cl)cc3Cl)cc2)c1 (stereo not given) | – | – | – | – | – | – | · | · | ·
CC(=O)c1cc(CC=C(C)C)c(O)cc1O | – | – | – | – | – | -8.65 | 27.0% | – | –
COCCn1c(=NC(=O)CSC(C)=O)sc2cc(F)ccc21 | – | – | – | – | – | – | · | · | ·
Cc1[nH]c2ccc(F)cc2c1CCN(Cc1cccnc1)C(=S)Nc1cccc(F)c1 | – | – | – | – | – | -9.1 | 42% | – | 44%
COCn1c(-c2ccc(OC)cc2)nc2ccccc21 | – | – | – | – | – | – | · | · | ·
COc1ccc(C/C(=N\O)c2ccc(OC)cc2)cc1 | – | – | – | – | – | – | – | – | –
Cc1ccc(NC(=S)N/N=C2/CCCCc3ccccc32)cc1 | 8 | – | – | – | – | – | – | – | –
